CAL PDZ FP-1: CAL PDZ peptide-binding inhibitors, primary screen, biochemical, fluorescence polarization, Cer-tagged CAL PDZ, HTS | Golgi-associated PDZ and coiled-coil motif-containing protein (Homo sapiens), Q9HD26 | purified CAL PDZ, TMR-peptide fluorescence polarization, 1 h | actives 0.02% (n = 330,000) | inhibition, % at 20 µM;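 active means highest replicate inhibition of at least 40%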;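 further: plate controls were DMSO neutral control wells for no effect and unlabeled competitor peptide control wells for full effect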
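material = purified tagged CAL PDZ domain construct (CerCALP) | compound dosing = 20 µM, one dose | times = 1 h at RT | measured by = fluorescence polarization from S- and P-plane intensities, G-factor corrected | read-out = inhibition from polarization loss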
Keap1 Nrf2 FP: Keap1-Nrf2 protein-protein interaction inhibitors, primary screen, biochemical, fluorescence polarization, single point; Keap1 Kelch-Nrf2 peptide fluorescence polarization, 1536-well; inhibition, % at 9.4 µM; actives 0.15% (n = 340,000); AID 504523, 2011; in the data active means inhibition above about 12%;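 further: human Keap1 Kelch domain with fluorescein labeled Nrf2 9mer peptide probe; 0% = neutral control wells and 100% = peptide positive control; higher means more block of Keap1 binding to Nrf2 peptide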
LANA-H2B inh: blockers of LANA interaction with H2A/H2B – biochemical, FP readout, HTS, primary screen; AID 2629, 2010; actives 0.6% (n = 320,000); cell-free LANA-H2A/H2B peptide, fluorescence polarization; Protein LANA1 (Human herpesvirus 8 type P (isolate GK18)), Q9QR71; inhibition, % (concentration not given with the values); in the data active means inhibition mostly above about 10%, no sharp cut-off; inactive means mostly below about 6.7%
Target sequence (Q9QR71 whole entry, looked up): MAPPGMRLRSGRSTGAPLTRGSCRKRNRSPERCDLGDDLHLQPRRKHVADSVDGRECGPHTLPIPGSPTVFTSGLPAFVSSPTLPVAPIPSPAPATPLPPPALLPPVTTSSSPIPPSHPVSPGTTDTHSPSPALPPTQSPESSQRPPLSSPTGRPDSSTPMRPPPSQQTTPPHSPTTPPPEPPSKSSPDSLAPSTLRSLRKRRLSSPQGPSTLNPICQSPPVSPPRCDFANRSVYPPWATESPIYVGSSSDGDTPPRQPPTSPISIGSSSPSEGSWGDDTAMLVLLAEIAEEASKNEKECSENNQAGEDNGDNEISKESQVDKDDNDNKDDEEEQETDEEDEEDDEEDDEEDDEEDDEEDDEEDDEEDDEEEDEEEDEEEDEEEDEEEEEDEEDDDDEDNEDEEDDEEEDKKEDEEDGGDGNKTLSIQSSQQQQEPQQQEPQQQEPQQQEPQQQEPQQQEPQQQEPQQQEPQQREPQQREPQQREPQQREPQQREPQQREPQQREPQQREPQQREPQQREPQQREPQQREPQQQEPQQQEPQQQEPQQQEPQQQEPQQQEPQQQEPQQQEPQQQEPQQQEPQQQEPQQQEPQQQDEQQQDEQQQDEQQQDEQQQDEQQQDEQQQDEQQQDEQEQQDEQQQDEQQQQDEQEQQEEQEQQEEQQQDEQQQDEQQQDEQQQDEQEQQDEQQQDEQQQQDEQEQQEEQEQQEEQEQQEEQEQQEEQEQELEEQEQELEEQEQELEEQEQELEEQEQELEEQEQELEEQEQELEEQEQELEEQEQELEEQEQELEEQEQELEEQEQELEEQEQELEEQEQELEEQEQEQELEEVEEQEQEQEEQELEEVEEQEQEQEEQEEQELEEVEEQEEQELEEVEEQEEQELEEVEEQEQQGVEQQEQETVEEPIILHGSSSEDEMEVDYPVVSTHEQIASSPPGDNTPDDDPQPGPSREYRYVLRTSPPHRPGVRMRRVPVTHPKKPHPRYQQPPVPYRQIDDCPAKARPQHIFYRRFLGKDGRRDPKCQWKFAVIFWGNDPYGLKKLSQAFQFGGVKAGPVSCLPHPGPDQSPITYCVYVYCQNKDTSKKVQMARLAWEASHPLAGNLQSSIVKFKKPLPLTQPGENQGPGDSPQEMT
CaV13 ICDI inh: Primary screen for inhibitors of IQ motif and Ca2+-dependent inactivation inhibitor domain binding in CACNA1D, Förster resonance energy transfer in living cells, …; HEK cells, CFP/YFP FRET ICDI-IQ, plate reader, 10 min; percent FRET-ratio fall versus neutral wells; inhibition, % at 12.3 µM; actives 0.098% (n = 340,000); AID 743397;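 active means mean replicate inhibition of at least 30% and at least 1% of replicates passing that level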;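 further: 0% = median of the neutral control wells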
CAL PDZ FP-2: untagged CAL PDZ binding inhibitors, primary screen, biochemical, fluorescence polarization, HTS. Golgi-associated PDZ and coiled-coil motif-containing protein (Homo sapiens), Q9HD26. purified CAL PDZ, TMR-peptide fluorescence polarization, 1 h. inhibition, % at 24.9 µM. actives 0.92% (n = 300,000);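 active means mean inhibition of at least 30% with at least half of replicates also reaching 30%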;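 further: 0% = DMSO neutral control and 100% = excess unlabeled competitor peptide PRC23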
C-LANA FP: inhibitors of KSHV C-LANA binding to DNA, primary screen, biochemical, fluorescence polarization, FAM-LBS DNA, MBP-C-LANA, single point. AID 504423, 2011. actives 0.078% (n = 340,000). Kaposi's sarcoma herpesvirus LANA C-terminal domain (residues 932-1162) DNA binding. inhibition, % at 9 µM;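 active means highest replicate inhibition at or above 60% at 9 µM, even if other replicates fall short; inactive means all replicates below 60% inhibition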;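 further: 0% = neutral control wells and 100% = 4 µM acridine orange control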
The depositor's hits bear a star; x = not tested or not shown; + = active, no number. Compounds with a hit are over-represented: about 1.5% of the library has one in this group of screens.

SMILES | CAL PDZ FP-1 | Keap1 Nrf2 FP | LANA-H2B inh | CaV13 ICDI inh | CAL PDZ FP-2 | C-LANA FP
Cc1cnc(-c2nc3ccccc3n2C(C(=O)NC(C)(C)C)c2ccncc2)cn1 (centres undefined) | x | x | x | -9 | x | x
O=C(NNC(=O)C1CCCCC1)c1ccc(Br)cc1 | -1 | 5 | 6 | -5 | 3 | 0
COc1ccc2o/c(=N\O)c(C(=O)Nc3ccc(C)cc3)cc2c1 | 0 | 1 | x | -20 | 80* | 0
COc1ccccc1N1CN(S(=O)(=O)c2ccc(C)cc2)c2nc3ccccc3nc21 | 0 | -4 | 5 | -7 | 110* | -1
CCOC(=O)c1cc(C#N)c(N2CCN(C(=O)c3cccc(C(F)(F)F)c3)CC2)nc1C(F)(F)F | -2 | 1 | -5 | -5 | 65* | 0
Cc1cc(C)nc(Nc2n[nH]c(-c3ccccc3Br)n2)n1 | -1 | -3 | 18* | x | x | -1
COc1ccc(-n2nc(C(=O)NCC(=O)N(C)Cc3ccccc3)c3ccccc3c2=O)cc1 | -2 | 3 | -3 | -5 | 38* | 2
CN1CCC(C2(O)c3ccccc3CSc3sccc32)CC1 (centres undefined) | x | 0 | 2 | -3 | 110* | -2
O=C(CCc1nc(-c2ccccc2)no1)NCc1ccccc1CN1CCOCC1 | 0 | 2 | 26* | -5 | x | 0
COc1ccc(S(=O)(=O)N2CCCCCC2)cc1NC(C)C(=O)Nc1ccc(NC(C)=O)cc1 (centres undefined) | 0 | 4 | x | -5 | 48* | 2
O=C1OC(c2ccccc2)=N/C1=C\C=C\c1ccccc1[N+](=O)[O-] | -2 | -2 | 12* | 7 | 0 | -2
OCCC1CN(Cc2cnc(N3CCCC3)s2)CCN1C1CCCC1 (centres undefined) | 0 | 1 | 1 | -7 | 2 | 1
CC(C)c1ccc(N(CC(=O)N2CCN(Cc3ccccc3)CC2)S(C)(=O)=O)cc1 | -29 | -8 | -7 | -5 | 0 | 0
N=c1c(C(=O)NCC2CCCO2)cc2c(=O)n3ccccc3nc2n1Cc1ccccc1 (centres undefined) | -1 | -4 | -2 | 9 | 1 | -1
Cc1ccc(/C=N\NC(=O)c2ccc(Cn3cc(Br)c([N+](=O)[O-])n3)o2)o1 | -3 | 0 | -3 | -5 | -3 | 0
COc1ccc(NC(=O)Nc2nnc(C(C)(C)C)s2)cc1 | -1 | 0 | -1 | -6 | 47* | 0
Cc1ccc(NC(=O)[C@@H](Cc2ccccc2)NC(=O)[C@H]2O[C@@H](n3ccc(=O)[nH]c3=O)[C@H](O)[C@@H]2O)cc1C | x | x | x | -3 | x | x
COC(=O)C1=C(C)N(C)C(=NCc2ccc3c(c2)OCO3)NC1c1cccc(C(F)(F)F)c1 (centres undefined) | x | x | x | -5 | x | x
CN(CCNC(=O)c1ccc(CS(=O)(=O)c2ccc(Br)cc2)o1)CCc1ccccc1 | -2 | -1 | 19* | -3 | -4 | 1
O=C(N[C@H](C(=O)N1CCC[C@H]1C(=O)NCCc1ccccc1Cl)c1ccccc1)c1cccs1 | x | x | x | -9 | x | x
O=C(c1ccco1)N1CCN(c2cc(=O)n(-c3ccc(Cl)cc3)c(=O)[nH]2)CC1 | 0 | -6 | 19* | -6 | x | 0
CO[C@H]1CN(C)C(=O)c2ccc(NS(=O)(=O)c3ccccc3F)cc2OC[C@H](C)NC[C@@H]1C | x | x | x | -5 | x | x
CC1CCN(Cc2nnnn2CCCC(=O)NCCc2cnn(C)c2)CC1 | -3 | 1 | -1 | -2 | 113* | 0
O=C(COC(=O)c1cccc(-n2cnnn2)c1)Nc1c(Cl)cccc1C(F)(F)F | -2 | 1 | 0 | -2 | 62* | 1
O=C(NC(C(=O)N/N=C/c1ccncc1)c1n[nH]c(=O)c2ccccc12)c1ccccc1 (centres undefined) | -3 | 0 | -4 | -2 | -2 | -1
SMILES | CAL PDZ FP-1 | Keap1 Nrf2 FP | LANA-H2B inh | CaV13 ICDI inh | CAL PDZ FP-2 | C-LANA FP
O=C(CCNC(=O)OCc1ccccc1)NC1CCCCC1 | 0 | -2 | 4 | -4 | -2 | 4
O=C(C=Cc1ccccc1)c1cc(Br)ccc1O | 21 | -1 | x | -12 | 81* | 1
O=C(Nc1cccnc1)c1cccc(S(=O)(=O)N2CCc3ccccc32)c1 | -3 | -1 | -2 | -7 | 73* | -1
CN1OC[C@@H]2CN(C(=S)Nc3cc(C(F)(F)F)cc(C(F)(F)F)c3)[C@H](c3ccccc3Br)C[C@@H]21 | x | x | x | -9 | x | x
COc1ccc(S(=O)(=O)N2CCC(C(=O)NC3CCCC3)CC2)cc1OC | -1 | -2 | 16* | -1 | -4 | 1
COc1cc(C(=O)NCC2CCCCC2)cc(OC)c1OC | -1 | 0 | -3 | -3 | 65* | 0
S=C1SCN(Cc2cccnc2)CN1Cc1cccnc1 | -1 | 1 | -7 | -19 | -5 | 0
COc1ccc(NN=Nc2ccc([N+](=O)[O-])cc2)cc1 | 0 | -4 | -3 | -4 | 42* | -2
COc1cccc(NC(=O)c2ccc3c(c2)OCO3)c1 | -1 | -1 | 2 | -4 | -2 | 0
COc1ccccc1NC(=O)c1ccccc1S(=O)(=O)c1ccccc1[N+](=O)[O-] | -2 | -7 | 1 | -16 | 14 | -2
CCC(C)N(NC(C)=O)c1nc(Cl)nc(NC(C)C)n1 (centres undefined) | -1 | 5 | -5 | -2 | -3 | 0
O=C(OCCN1C(=O)c2cccc3c(N4CCOCC4)ccc(c23)C1=O)c1cccc(Cl)c1 | x | x | 37* | x | x | x
O=C(O)c1ccc(NC2=C(Cl)C(=O)c3ccccc3C2=O)cc1 | 2 | 9.3* | -7 | -7 | -6 | 4
CCOc1ccc(S(=O)(=O)N2CN3CCN(C3)C2)cc1 | 0 | 0 | -3 | -3 | 63* | 1
CCCCC(=O)Nc1nn(CC(C)C)c2nc3ccccc3cc12 | 1 | -9 | 0 | -7 | 30* | 1
Cc1oc2c(C)c3oc(=O)c(CCC(=O)NCCCN4CCOCC4)c(C)c3cc2c1C | -1 | -10 | -4 | x | -4 | -3
COc1ccc(NC(=O)COC(=O)CN2C(=O)c3ccccc3C2=O)cc1 | -2 | -5 | x | -6 | -2 | 0
COc1cc(C(=O)NCCCNC(=O)c2cc(OC)c(OC)c(OC)c2)cc(OC)c1OC | x | x | 2 | -4 | x | x
COc1ccc(-c2nn(-c3ccccc3)cc2C(=O)O)cc1OC | -1 | 4 | 1 | -8 | 0 | 0

Screening results deposited in PubChem BioAssay by Broad Institute.
